Results reported in ChEMBL document CHEMBL1671834, “Novel 3-aryl indoles as progesterone receptor antagonists for uterine fibroids” (ACS Med Chem Lett, 2011).
Calls of active or inactive are those of the source. No cut-off for these calls is given here.

Experiments:
[1] = Oral bioavailability in rat; assay type: ADME, organism-based; settings: in vivo
How it was run: (§1)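 Compound given to rats as an oral suspension. Bioavailability, tmax, elimination half-life, volume of distribution and clearance determined.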

[2] = Elimination half life in rat; assay type: ADME, organism-based; settings: in vivo; how it was run: as §1
[3] = system: Oryctolagus cuniculus; experiment: Agonist activity at progesterone receptor in estrogen-primed immature New Zealand White rabbit assessed as stimulation of progesterone-induced endometrial transformation at 30 mg/kg, sc by McPhail assay; assay type: functional, organism-based; set-up: dose 30 mg/kg
How it was run: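 Immature rabbits primed with estrogen, dosed sc without progesterone. Endometrial transformation scored by McPhail Index.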

[4] = system: Rattus norvegicus; experiment: Antagonist activity at progesterone receptor in orally dosed ovariectomized Sprague-Dawley rat assessed as reversal of R5020-induced down-regulation of estradiol-induced increase in complement 3 mRNA expression by C3 rat uterine assay; assay type: functional; settings: po
How it was run: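 Ovariectomized rats dosed orally (mg/kg dose response). Estrogen (E2, 0.05 mg/kg) induces complement C3 mRNA in uterus. Progestin R5020 (0.1 mg/kg) down-regulates it. Read-out is reversal of the R5020 effect, expressed as fold over asoprisnil (5 mg/kg). ED50 derived from the dose response.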

[5] = Volume of distribution in rat; assay type: ADME, organism-based; settings: in vivo; how it was run: as §1
[6] = Tmax in rat; assay type: ADME, organism-based; settings: in vivo; how it was run: as §1
[7] = system: Oryctolagus cuniculus; experiment: Antagonist activity at progesterone receptor in estrogen-primed immature New Zealand White rabbit assessed as inhibition of progesterone-induced endometrial transformation at 1 mg/kg, sc by McPhail assay; assay type: functional, organism-based; set-up: dose 1 mg/kg
How it was run: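 Immature rabbits primed with estrogen, given progesterone 1 mg/kg with test compound at various sc doses. Endometrial transformation scored by McPhail Index.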

[8] = Clearance in rat; assay type: ADME, organism-based; settings: in vivo; how it was run: as §1

CC(C)n1cc(-c2ccc(C#N)c(F)c2)c2ccc(NS(C)(=O)=O)cc21
bioavailability [1]: 31.4% | half-life [2]: 19.8 h | Activity [3]: Active | ED50 [4]: 0.33 mg/kg | Vd [5]: 2.3 L/kg | Tmax [6]: 4 h | Activity [7]: Active | clearance [8]: 2.5 mL/min/kg
